Measurements published in article PMC4065498 (Chemical research in toxicology, 2010).

What was measured:
recombinant human CES1 = biological target: T1, recombinant human CES1 (Homo sapiens, UniProt P23141); type: biochemical; details: 2AG substrate
T1 sequence (P23141 18-567): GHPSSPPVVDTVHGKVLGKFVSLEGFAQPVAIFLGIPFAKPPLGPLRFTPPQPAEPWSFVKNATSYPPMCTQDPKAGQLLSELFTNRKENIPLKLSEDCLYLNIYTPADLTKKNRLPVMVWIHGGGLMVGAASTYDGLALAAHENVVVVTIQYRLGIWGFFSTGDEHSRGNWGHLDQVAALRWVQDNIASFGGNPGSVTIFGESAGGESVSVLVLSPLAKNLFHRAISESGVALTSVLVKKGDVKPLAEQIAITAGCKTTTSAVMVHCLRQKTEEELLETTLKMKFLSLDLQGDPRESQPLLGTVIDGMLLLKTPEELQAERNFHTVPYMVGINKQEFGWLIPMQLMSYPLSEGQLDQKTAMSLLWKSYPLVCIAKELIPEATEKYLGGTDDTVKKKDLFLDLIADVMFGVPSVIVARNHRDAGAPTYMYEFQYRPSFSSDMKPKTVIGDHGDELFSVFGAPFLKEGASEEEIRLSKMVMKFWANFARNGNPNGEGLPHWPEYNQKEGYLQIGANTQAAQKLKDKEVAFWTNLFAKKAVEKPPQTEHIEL

recombinant human MAGL = biological target: T2, recombinant human MAGL (Homo sapiens, UniProt Q99685); type: biochemical; details: 2AG substrate
T2 sequence (Q99685 1-303): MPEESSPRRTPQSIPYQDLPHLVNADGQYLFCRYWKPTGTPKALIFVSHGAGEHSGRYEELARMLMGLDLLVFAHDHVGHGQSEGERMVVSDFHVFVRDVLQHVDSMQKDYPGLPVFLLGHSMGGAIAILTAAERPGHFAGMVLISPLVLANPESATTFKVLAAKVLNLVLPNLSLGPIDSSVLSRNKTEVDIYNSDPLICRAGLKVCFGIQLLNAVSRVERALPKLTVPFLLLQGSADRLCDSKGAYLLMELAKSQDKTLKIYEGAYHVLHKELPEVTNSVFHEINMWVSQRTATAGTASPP

[1] = test system: 31-32kDa enzyme in THP1 lysates; test: Activity-based protein profiling with FP-biotin in THP1 lysate: 31-32kDa enzyme; type: biochemical, human
How it was run: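 THP1 monocyte lysate (1 mg/ml protein in 50 mM Tris-HCl, pH 7.4) was labelled with 2 μM FP-biotin for 1 h at room temperature. Irreversible inhibitors were preincubated for 30 min (37°C) before the probe. For the reversible inhibitor, lysate received inhibitor, then 0.2 μM FP-biotin for 7.5 min, short of full labelling. Reactions were stopped in reducing SDS loading buffer (95°C, 5 min), run on SDS-PAGE and blotted with avidin-HRP.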

THP1 macrophages = test: PG-G and 2AG levels in LPS-primed THP1 macrophages stimulated with ionomycin; type: cell-based, human; details: oxon 1 μM, ionomycin 5 μM
THP1 foam cells = test: Endogenous 2AG produced by cholesterol-loaded THP1 macrophages; type: cell-based, human; details: 24 h
[2] = test system: lipid glyceryl ester hydrolase activities of THP1 monocyte lysates

In the case of chlorpyrifos oxon [CPO], the “inhibition of recombinant CES1 (in words)” value (recombinant human CES1) is reported as “potently inhibit”, the “inhibition of recombinant MAGL (in words)” value (recombinant human MAGL) is reported as “potently inhibit” and the “concentration needed to reduce activity of the 31-32kDa enzyme toward FP-biotin” value [1] is reported as > 10 µM. For the same substance, the “PGF2α-G, PGE2-G, and 2AG levels compared to vehicle-treated cells following ionomycin stimulation” value (THP1 macrophages) was “significantly elevated”, the “amount of 2AG in culture medium relative to control group” value (THP1 foam cells; oxon 1 μM) was 2.5 fold and the “amount of 2AG in culture medium relative to control group” value (THP1 foam cells; oxon 10 μM) was 8.1 fold. For the same substance, the “inhibition of PGE2-G hydrolysis activity in THP1 cell lysate” value ([2]; oxon 1 μM) was “near complete inhibition”, the “inhibition of hydrolysis of exogenous 2AG in THP1 lysate” value ([2]; oxon 1 μM, 2AG 10 μM) was 49% and the “inhibition of 2AG hydrolysis activity in THP1 lysate” value ([2]; oxon 10 μM) was 72%. The “knock down of 2AG hydrolysis activity in THP1 monocyte lysate” value ([2]; oxon 500 μM) was 94%.
